Measured values reported in ChEMBL document CHEMBL1147363, “Inhibitory effect of carnosic acid on HIV-1 protease in cell-free assays [corrected]” (J Nat Prod, 1993).
Values after ≈ are worked out from the molar mass of the structure shown. Active and inactive are the calls of the source. No cut-off for these calls is given here.

What was measured:
[1] = organism: Sus scrofa; assay: Inhibition of pig pepsin up to 10 ug/ml
In short: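 Porcine pepsin, 40 nM final. Compound stock diluted in 0.01 M HCl and preincubated with enzyme 10 min at room temperature. 2% hemoglobin substrate (pH 1.8) added, 10 min at 37°. Stopped with 0.33 M TCA; activity by modified Anson hemoglobin method. Tested up to 10 μg/ml.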

[2] = biological target: Protease (Human immunodeficiency virus 1) (UniProt Q9YQ12); assay: Inhibition of HIV1 recombinant protease expressed in Escherichia coli BL21 (DE3) cells by SDS-PAGE
Sequence of Protease (Human immunodeficiency virus 1) (Q9YQ12 as listed by the source): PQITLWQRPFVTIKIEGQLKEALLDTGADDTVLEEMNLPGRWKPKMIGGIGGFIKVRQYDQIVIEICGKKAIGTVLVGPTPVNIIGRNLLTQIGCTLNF

[3] = biological target: T1, Cathepsin D (Bos taurus) (UniProt P80209); assay: Inhibition of bovine spleen cathepsin D up to 10 ug/ml
T1 sequence (whole entry): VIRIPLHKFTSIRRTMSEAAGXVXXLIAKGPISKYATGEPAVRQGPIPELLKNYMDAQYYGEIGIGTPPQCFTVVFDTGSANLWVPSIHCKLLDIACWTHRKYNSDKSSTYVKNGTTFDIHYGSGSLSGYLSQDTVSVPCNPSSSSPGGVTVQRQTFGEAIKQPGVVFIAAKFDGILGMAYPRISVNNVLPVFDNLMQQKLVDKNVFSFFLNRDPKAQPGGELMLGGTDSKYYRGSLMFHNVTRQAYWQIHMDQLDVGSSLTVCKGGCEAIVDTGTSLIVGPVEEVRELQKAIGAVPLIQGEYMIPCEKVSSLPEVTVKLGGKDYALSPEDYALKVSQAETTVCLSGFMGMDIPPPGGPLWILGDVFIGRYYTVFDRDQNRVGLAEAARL
In short: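 Cathepsin D purified from bovine spleen, 40 nM final. Compound (DMSO stock diluted in 0.1 M Na acetate pH 3.5) preincubated with enzyme 10 min. 2% hemoglobin substrate added, 10 min at 37°. Stopped with 0.33 M trichloroacetic acid. Soluble products treated with NaOH and Folin-Ciocalteu reagent; absorbance read at 750 nm. Tested up to 10 μg/ml.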

[4] = tested on: H9; assay: Cytotoxicity against human H9 cells after 3 or 5 days by XTT assay; assay type: cell-based; conditions: h9, 120 h
In short: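 Cells seeded at 1×10^5 per well with graded compound concentrations and grown at 36° for 3 or 5 days depending on cell type. XTT (1 mg/ml, with 0.025 mM phenazine methosulfate) added, 1 h at 36°, OD450 read. TC90 is the concentration giving 90% reduction in viable cells.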

[5] = tested on: Human immunodeficiency virus 1; assay: Antiviral activity against HIV1 replication infected in human MT2 cells assessed as reduction in plaque formation after 3 days by MTT assay; assay type: functional; conditions: Human immunodeficiency virus 1, MT2, 72 h
In short: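 MT-2 cells pretreated 30 min at room temperature with compound (DMSO stock diluted in RPMI), infected with HIV-1 (3b or rf) 1 h at 36°, washed, then grown 3 days in compound-containing RPMI. Progeny titre measured by plaque assay on poly-L-lysine-coated MT-2 monolayers under agarose overlays, stained with MTT. Activity expressed as percent reduction in titre versus untreated virus; IC90 reported.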

Compound | Activity [1] | IC90 [2] [µg/mL] | Activity [3] | TC90 [4] [µg/mL] | IC90 [5] [µg/mL]
CO[C@H]1c2cc(C(C)C)c(O)c(O)c2[C@@]23CCCC(C)(C)[C@@H]2[C@@H]1OC3=O | inactive | 1.5 | inactive | – | –
COc1c(C(C)C)cc2c(c1OC)[C@@]13CCCC(C)(C)[C@@H]1C[C@@H]2OC3=O | inactive | > 10 | inactive | – | –
CC(C)c1cc2c(c(O)c1O)[C@@]1(C(=O)O)CCCC(C)(C)[C@@H]1CC2 [CARNOSIC ACID] | inactive | 0.08 | inactive | 0.36 (≈ 1.08 µM) | 0.32 (≈ 0.963 µM)

More lines, main results first:

Activity [1] | IC90 [2] [µg/mL] | Activity [3] | Compound | TC90 [4] [µg/mL] | IC90 [5] [µg/mL]
inactive | > 10 | inactive | CC(C)c1cc2c(c(O)c1O)[C@@]13CCCC(C)(C)[C@@H]1C[C@@H]2OC3=O | – | –
inactive | 0.6 | inactive | CC(C)c1cc2c(c(O)c1O)[C@@]13CCCC(C)(C)[C@@H]1[C@H](OC3=O)[C@H]2O | – | –
inactive | 1.7 | inactive | CCO[C@H]1c2cc(C(C)C)c(O)c(O)c2[C@@]23CCCC(C)(C)[C@@H]2[C@@H]1OC3=O | – | –
